{"data": "Experimental data gathered from unrelated publications", "target": "Serine/threonine-protein kinase 16 (STK16, Homo sapiens, UniProt O75716)", "note": "Protocols differ between the studies behind these lines."}
{"SMILES": "CCS(=O)(=O)c1cc2cc(C[C@@](O)(CC(C)(C)c3ccc(F)cc3C(N)=O)C(F)(F)F)[nH]c2cn1", "test": "cell-free assay, competition with immobilised ligand", "conditions": "1 µM", "quantity": "remaining binding", "result": "91%"}
{"SMILES": "O=C(Nc1cnn(-c2csc(C(=O)NC3COC3)c2)c1)Nc1c(F)cccc1Cl", "test": "enzyme activity, inhibitor", "conditions": "5 µM", "quantity": "remaining activity", "result": "107%"}
{"SMILES": "C#Cc1cccc(Nc2ncnc3cc(OCCOC)c(OCCOC)cc23)c1", "test": "cell-free assay", "conditions": "0.5 µM", "quantity": "remaining signal", "result": "98%"}
{"SMILES": "CN(C(=O)c1ccccc1)c1cc(N(C)c2ccc3c(c2)CCc2ccc(C(=O)NCCN4CCOCC4)cc2C3=O)ccc1F", "test": "cell-free assay, competition with immobilised ligand", "conditions": "1 µM", "quantity": "remaining binding", "result": "93%"}
{"SMILES": "CC(C)(O)[C@H]1CC[C@H](Nc2ccc3ncc(-c4cccc(C(F)(F)F)c4)n3n2)CC1", "test": "enzyme activity, inhibitor", "conditions": "1 µM", "quantity": "remaining activity", "result": "78.7%"}
{"SMILES": "COc1cc(Cl)c(C(=O)N[C@@H](CN[C@H]2CC[C@@H](N)CC2)Cc2ccc(C#N)cc2)cc1-c1ccc(CN[C@H](C)c2ccc(C)cc2)o1", "test": "enzyme activity, inhibitor", "conditions": "1 µM", "quantity": "remaining activity", "result": "95%"}
{"SMILES": "Cn1cncc1C1=CN(c2ncnc3[nH]cnc23)CCS1", "test": "enzyme activity, inhibitor, radiometric", "conditions": "2 µM", "quantity": "inhibition", "result": "49.5%"}
{"SMILES": "Nc1cnc(N2CCc3cc(S(=O)(=O)Nc4c(F)cc(Cl)cc4F)cc(N4CCCC4=O)c32)nc1", "test": "cell-free assay, competition with immobilised ligand", "conditions": "1 µM", "quantity": "remaining binding", "result": "100%"}
{"SMILES": "COc1cc(Nc2cnc(C#N)c(O[C@H](C)CN(C)C)n2)ncc1-c1cnn(C)c1", "test": "enzyme activity, inhibitor, radiometric", "conditions": "1 µM", "quantity": "remaining activity", "result": "91%"}
{"SMILES": "Oc1cccc(-c2nc(N3CCOCC3)c3oc4ncccc4c3n2)c1", "test": "cell-free assay", "conditions": "0.5 µM", "quantity": "remaining signal", "result": "91.7%"}
{"SMILES": "CN([C@@H]1CCc2c(CC(=O)O)c3cc(S(C)(=O)=O)ccc3n2C1)S(=O)(=O)c1ccc(F)cc1", "test": "cell-free assay, competition with immobilised ligand", "conditions": "1 µM", "quantity": "remaining binding", "result": "95%"}
{"SMILES": "O=C1NC(=O)c2cc(Nc3ccc(F)cc3)c(Nc3ccc(F)cc3)cc21", "test": "cell-free assay", "conditions": "0.5 µM", "quantity": "remaining signal", "result": "85.8%"}
{"SMILES": "O=C(Nc1cnn(-c2csc(C(=O)NC3COC3)c2)c1)Nc1ccccc1Cl", "test": "enzyme activity, inhibitor", "conditions": "5 µM", "quantity": "remaining activity", "result": "98.6%"}
{"SMILES": "FC(F)(F)Oc1cccc(-c2cnc3ccc(-c4ccncc4)nn23)c1", "test": "enzyme activity, inhibitor, radiometric", "conditions": "5 µM", "quantity": "activity vs control", "result": "118%"}
{"SMILES": "Cn1cnc(Br)c1C1=CN(c2ncnc3[nH]cnc23)CCS1", "test": "enzyme activity, inhibitor, radiometric", "conditions": "2 µM", "quantity": "inhibition", "result": "67.8%"}
{"SMILES": "Nc1ncnc2occ(-c3ccc(NC(=O)Nc4cc(C(F)(F)F)ccc4F)cc3)c12", "test": "cell-free assay, inhibitor", "conditions": "20 µM", "quantity": "remaining signal", "result": "84%"}
{"SMILES": "COc1cc(/C=C/C(=O)CC(=O)/C=C/c2ccc(O)c(OC)c2)ccc1O", "test": "enzyme activity, inhibitor", "conditions": "1 µM", "quantity": "activity vs control", "result": "91%"}
{"SMILES": "CS(=O)(=O)N1CCCC(NC(=O)[C@H](CCC2CCCCC2)NC(=O)c2ccc(CNc3ncnc4c3nnn4-c3ccccc3)cc2)C1 (stereo partly shown)", "test": "cell-free assay, competition with immobilised ligand", "conditions": "0.1 µM", "quantity": "remaining binding", "result": "100%"}
{"SMILES": "COc1cc(-c2cc(-c3ccc(N4CCNCC4)cc3)cnc2C)cc(OC)c1OC", "test": "enzyme activity, inhibitor", "conditions": "0.1 µM", "quantity": "inhibition", "result": "4%"}
